Data published in ChEMBL document CHEMBL4393725, “Design and synthesis of novel xanthone-triazole derivatives as potential antidiabetic agents: α-Glucosidase inhibition and glucose uptake promotion” (Eur J Med Chem, 2019).
Calls of active or inactive are those of the source. No cut-off for these calls is given here.

Assays:
L02 = experiment: Cytotoxicity against human LO2 cells assessed as reduction in cell viability incubated for 44 hrs by MTT assay; assay type: cell-based; conditions: L02, 44 h
In short: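 LO2 human hepatocytes in DMEM with 10% FBS, penicillin and streptomycin at 37 °C, 5% CO2. Plated at 5000 cells/well for 24 h, then exposed to a range of concentrations for 44 h. MTT was added for 4 h, formazan dissolved in DMSO, and A490 read. Viability = A treated/A control × 100%. IC50 is the concentration giving 50% viability loss, as mean ± SD.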

Alpha glucosidase = Alpha glucosidase (Homo sapiens, UniProt O43451+P10253+P14410+Q2M2H8); experiment: Inhibition of alpha-glucosidase (unknown origin) using PNP glucoside as substrate preincubated for 30 mins followed by substrate addition further incubated for 1 min by spectrophotometry; assay type: protein assay
In short: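 Yeast α-glucosidase with p-nitrophenyl-α-D-glucopyranoside substrate in 50 mM phosphate buffer, pH 6.8, with 5% v/v DMSO. Inhibitor and enzyme were preincubated for 30 min at 37 °C, then the reaction ran for 1 min at 37 °C, read at 400 nm. IC50 came from five concentrations bracketing a preliminary estimate, each measured three times in parallel; mean ± SD.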

HepG2 (Homo sapiens) = experiment: Cytotoxicity against human HepG2 cells assessed as effect on cell survival at 0.625 to 2.5 uM incubated for 44 hrs by MTT assay; conditions: HepG2, 44 h
[1] = test system: Alpha-glucosidase (Saccharomyces cerevisiae); experiment: Noncompetitive inhibition of alpha-glucosidase (Saccharomyces cerevisiae) at 0 to 3.5 uM using PNP glycoside as substrate preincubated for 30 mins followed by substrate addition further incubated for 1 min by Lineweaver-Burk plot analysis
HepG2 [2] = experiment: Induction of glucose uptake in human HepG2 cells at 0.625 to 2.5 uM incubated for 24 hrs in low glucose medium; assay type: functional, cell-based
In short: (§1)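 HepG2 cells in high-glucose DMEM with 10% FBS and antibiotics, seeded at 5000 cells/well for 24 h. They were washed with low-glucose DMEM and PBS, then treated for 24 h in low-glucose DMEM with 2% FBS at 0.625, 1.25 or 2.5 μM. Glucose left in the medium was measured with a glucose kit. Rosiglitazone was the positive control.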

[3] = test system: Alpha-glucosidase (Saccharomyces cerevisiae); experiment: Noncompetitive inhibition of alpha-glucosidase (Saccharomyces cerevisiae) at 0 to 10 uM using PNP glycoside as substrate preincubated for 30 mins followed by substrate addition further incubated for 1 min by Lineweaver-Burk plot analysis
HepG2 [4] = experiment: Induction of glucose uptake in human HepG2 cells at 0.625 to 2.5 uM incubated for 24 hrs in low glucose medium relative to control; assay type: functional; in short: as §1
HepG2 [5] = experiment: Induction of glucose uptake in human HepG2 cells incubated for 24 hrs in low glucose medium; assay type: functional, cell-based; in short: as §1
[6] = test system: Alpha-glucosidase (Saccharomyces cerevisiae); experiment: Noncompetitive inhibition of alpha-glucosidase (Saccharomyces cerevisiae) at 0 to 4 uM using PNP glycoside as substrate preincubated for 30 mins followed by substrate addition further incubated for 1 min by Lineweaver-Burk plot analysis
HepG2 [7] = experiment: Induction of glucose uptake in human HepG2 cells at 2.5 uM incubated for 24 hrs in low glucose medium relative to control; assay type: functional; in short: as §1
HepG2 [8] = experiment: Induction of glucose uptake in human HepG2 cells at 1.25 uM incubated for 24 hrs in low glucose medium relative to control; assay type: functional; in short: as §1
HepG2 [9] = experiment: Induction of glucose uptake in human HepG2 cells at 0.625 uM incubated for 24 hrs in low glucose medium relative to control; assay type: functional; in short: as §1
[10] = test system: Alpha-glucosidase (Saccharomyces cerevisiae); experiment: Noncompetitive inhibition of alpha-glucosidase (Saccharomyces cerevisiae) at 0 to 6 uM using PNP glycoside as substrate preincubated for 30 mins followed by substrate addition further incubated for 1 min by Lineweaver-Burk plot analysis
[11] = test system: Alpha-glucosidase (Saccharomyces cerevisiae); experiment: Noncompetitive inhibition of alpha-glucosidase (Saccharomyces cerevisiae) at 0 to 9 uM using PNP glycoside as substrate preincubated for 30 mins followed by substrate addition further incubated for 1 min by Lineweaver-Burk plot analysis

Compound | IC50 (L02) [µM] | IC50 (Alpha glucosidase) [µM] | Activity (HepG2 (Homo sapiens)) | Activity (HepG2 [2]) | other results
COc1ccc(NC(=O)Cn2cc(COc3cc(O)c4c(=O)c5cc(Br)ccc5oc4c3)nn2)cc1OC | > 100 | 29.84 | – | – | –
COc1ccc(NC(=O)Cn2cc(COc3cc(O)c4c(=O)c5ccc(Br)cc5oc4c3)nn2)c(OC)c1 | > 100 | 2.78 | Non-Toxic | Active | inhibition [1]: Active
O=C(Cn1cc(COc2cc(O)c3c(=O)c4ccc(Br)cc4oc3c2)nn1)Nc1ccc(O)cc1O | 74 | 5.87 | Non-Toxic | inactive | inhibition [3]: Active
CN(CCOc1ccc(CC2SC(=O)NC2=O)cc1)c1ccccn1 (stereo unspecified) [ROSIGLITAZONE] | – | – | – | – | Activity (HepG2 [4]): 50%
COc1ccc(NC(=O)Cn2cc(COc3cc(O)c4c(=O)c5ccc(OC)cc5oc4c3)nn2)c(OC)c1 | 89.1 | 2.06 | Non-Toxic | – | Activity (HepG2 [5]): Dose-dependent effect; inhibition [6]: Active
COc1ccc(NC(=O)Cn2cc(COc3cc(OC(C)=O)c4c(=O)c5cc(Br)ccc5oc4c3)nn2)c(OC)c1 | 80.7 | 12.13 | Non-Toxic | inactive | –
O=C(Cn1cc(COc2cc(O)c3c(=O)c4cc(O)ccc4oc3c2)nn1)Nc1ccc(O)c(O)c1 | > 100 | 7.06 | Non-Toxic | inactive | –
O=C(Cn1cc(COc2cc(O)c3c(=O)c4ccc(O)cc4oc3c2)nn1)Nc1ccc(O)cc1O | > 100 | 17.61 | – | – | –
COc1ccc(NC(=O)Cn2cc(COc3cc(OC(C)=O)c4c(=O)c5ccc(OC)cc5oc4c3)nn2)c(OC)c1 | > 100 | 33.16 | – | – | –
COc1ccc(NC(=O)Cn2cc(COc3cc(OC(C)=O)c4c(=O)c5ccc(Br)cc5oc4c3)nn2)cc1OC | 25.9 | 26.11 | – | – | –
COc1ccc2oc3cc(OCc4cn(CC(=O)Nc5ccc(OC)c(OC)c5)nn4)cc(OC(C)=O)c3c(=O)c2c1 | 24.9 | > 100 | – | – | –
O=C(Cn1cc(COc2cc(O)c3c(=O)c4cc(O)ccc4oc3c2)nn1)Nc1ccc(O)cc1O | > 100 | 15.62 | – | – | –
COc1ccc2c(=O)c3c(OC(C)=O)cc(OCc4cn(CC(=O)Nc5ccc(OC)c(OC)c5)nn4)cc3oc2c1 | > 100 | 98.63 | – | – | –
COc1ccc(NC(=O)Cn2cc(COc3cc(OC(C)=O)c4c(=O)c5ccc(Br)cc5oc4c3)nn2)c(OC)c1 | > 100 | 12.78 | Non-Toxic | – | Activity (HepG2 [7]): 163%; Activity (HepG2 [5]): Dose-dependent effect; Activity (HepG2 [8]): 90%; Activity (HepG2 [9]): 61%
O=C(Cn1cc(COc2cc(O)c3c(=O)c4cc(Br)ccc4oc3c2)nn1)Nc1ccc(O)c(O)c1 | > 100 | 3.17 | Non-Toxic | Active | inhibition [10]: Active
COc1ccc(NC(=O)Cn2cc(COc3cc(O)c4c(=O)c5cc(OC)ccc5oc4c3)nn2)c(OC)c1 | 65.4 | 8.31 | Non-Toxic | inactive | –
O=C(Cn1cc(COc2cc(O)c3c(=O)c4ccc(Br)cc4oc3c2)nn1)Nc1ccc(O)c(O)c1 | > 100 | 5.23 | Non-Toxic | – | Activity (HepG2 [5]): Dose-dependent effect; inhibition [11]: Active
O=C(Cn1cc(COc2cc(O)c3c(=O)c4ccc(O)cc4oc3c2)nn1)Nc1ccc(O)c(O)c1 | > 100 | 6.13 | Non-Toxic | – | Activity (HepG2 [5]): Dose-dependent effect
COc1ccc2c(=O)c3c(O)cc(OCc4cn(CC(=O)Nc5ccc(OC)c(OC)c5)nn4)cc3oc2c1 | > 100 | 15.9 | – | – | –
COc1ccc(NC(=O)Cn2cc(COc3cc(O)c4c(=O)c5cc(Br)ccc5oc4c3)nn2)c(OC)c1 | > 100 | 3.07 | Non-Toxic | inactive | inhibition [10]: Active
O=c1c2ccccc2oc2cc(O)cc(O)c12 | – | – | Non-Toxic | inactive | –
COc1ccc2oc3cc(OCc4cn(CC(=O)Nc5ccc(OC)c(OC)c5)nn4)cc(O)c3c(=O)c2c1 | > 100 | > 100 | – | – | –
2-(4-(((7-bromo-1-hydroxy-9-oxo-9H-xanthen-3-yl)oxy)methyl)-1H-1,2,3-triazol-1-yl)-N-(2,4-dihydroxyphenyl)acetamide | – | – | – | Active | –
COc1ccc(NC(=O)Cn2cc(COc3cc(OC(C)=O)c4c(=O)c5cc(OC)ccc5oc4c3)nn2)c(OC)c1 | > 100 | 42.6 | – | – | –
COc1ccc(NC(=O)Cn2cc(COc3cc(OC(C)=O)c4c(=O)c5cc(Br)ccc5oc4c3)nn2)cc1OC | > 100 | 32.33 | – | – | –
COc1ccc(NC(=O)Cn2cc(COc3cc(O)c4c(=O)c5ccc(Br)cc5oc4c3)nn2)cc1OC | > 100 | 11.82 | – | – | –
